Entries after “also recorded” stand apart in the source; their conditions may differ.
How the values were obtained:
hNK1 receptors [1] = biological target: T1, hNK1 receptors (Homo sapiens, UniProt P25103); test: [3H]Substance-P competition binding assay, hNK1-CHO membranes
hNK1 receptors [2] = biological target: T1, hNK1 receptors; test: Functional NK1 receptor assay; format: cell-based
MOP receptor [3] = biological target: MOP receptor (Rattus norvegicus, UniProt P33535); test: Opioid receptor binding, [3H]DAMGO displacement from rat brain membranes
DOP receptor [4] = biological target: DOP receptor (Mus musculus, UniProt P32300); test: Mouse vas deferens; format: biochemical
DOP receptor [5] = biological target: DOP receptor (Rattus norvegicus, UniProt P33533); test: Opioid receptor binding, [3H]DSLET displacement from rat brain membranes
MOP receptor [6] = biological target: MOP receptor (Cavia porcellus, UniProt A0ACM8Q262); test: Guinea pig ileum; format: biochemical; conditions: read-out: GPI IC50; representative of MOP receptor activation
CCI-exposed mice [7] = test: Von Frey test, tactile hypersensitivity in neuropathic pain model; format: in vivo, mouse; conditions: i.t.; for duration of effect, von Frey test: moderate dose ca. 1 nmol (1 μg)
Procedure, shortened: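 CCI mice, unanesthetized, received test compound in water for injections intrathecally by lumbar puncture between L5 and L6, in a 5 μL volume. Doses ranged from about 0.1 to 10 nmol/animal. Calibrated nylon monofilaments (0.6–6 g, 6 g cutoff) were applied in serial increments to the hind-paw plantar surface until paw withdrawal, shaking or licking. Testing was done at 30, 90 and 180 min after dosing. Effect was expressed as % MPE.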

CCI-exposed mice [8] = test: Neuropathic pain model, von Frey and cold plate tests taken together; format: in vivo, mouse; conditions: i.t.; for relative analgesic efficacy among hybrids in neuropathic pain model: von Frey and cold plate tests
Procedure, shortened: (§1)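 CCI mice, unanesthetized, received test compound in water for injections intrathecally by lumbar puncture between L5 and L6, in a 5 μL volume. Doses ranged from about 0.1 to 10 nmol/animal. The cold plate was held at 2 °C and latency to hind-paw lift was timed, with a 30 s cutoff. Testing was done at 30, 90 and 180 min after dosing. Effect was expressed as % MPE.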

naive mice = test: Tail-flick test, acute pain after i.t. administration; format: in vivo, mouse; conditions: for duration of analgesic effect, tail-flick: 0.1 nmol; for analgesic effect in acute pain model: dose of 1 μg
CCI-exposed mice [9] = test: Cold plate test, thermal hypersensitivity in neuropathic pain model; format: in vivo, mouse; conditions: i.t.
Procedure, shortened: as §1

T1 sequence (P25103 whole entry): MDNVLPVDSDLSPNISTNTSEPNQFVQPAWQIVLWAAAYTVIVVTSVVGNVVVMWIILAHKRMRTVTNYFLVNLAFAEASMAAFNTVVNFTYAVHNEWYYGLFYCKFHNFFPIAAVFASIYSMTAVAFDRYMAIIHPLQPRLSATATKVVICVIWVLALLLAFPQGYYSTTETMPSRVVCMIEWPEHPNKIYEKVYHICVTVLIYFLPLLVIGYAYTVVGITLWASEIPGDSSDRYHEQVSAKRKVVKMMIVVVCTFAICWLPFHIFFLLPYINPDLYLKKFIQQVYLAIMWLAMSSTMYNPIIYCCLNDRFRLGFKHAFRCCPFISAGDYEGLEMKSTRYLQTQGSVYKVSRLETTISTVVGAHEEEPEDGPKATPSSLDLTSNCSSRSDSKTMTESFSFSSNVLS
Chain of DOP receptor (Rattus norvegicus, UniProt P33533) (P33533 whole entry): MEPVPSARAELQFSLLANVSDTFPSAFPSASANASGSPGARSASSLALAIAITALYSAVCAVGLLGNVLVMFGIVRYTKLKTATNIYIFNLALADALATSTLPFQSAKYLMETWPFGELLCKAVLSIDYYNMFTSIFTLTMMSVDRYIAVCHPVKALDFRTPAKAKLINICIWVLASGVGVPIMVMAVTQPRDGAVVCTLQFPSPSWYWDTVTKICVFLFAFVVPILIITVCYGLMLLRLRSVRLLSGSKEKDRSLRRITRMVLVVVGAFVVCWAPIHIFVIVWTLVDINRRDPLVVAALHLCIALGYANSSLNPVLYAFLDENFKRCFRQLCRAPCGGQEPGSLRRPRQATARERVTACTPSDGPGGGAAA
Chain of MOP receptor (Rattus norvegicus, UniProt P33535) (P33535 whole entry): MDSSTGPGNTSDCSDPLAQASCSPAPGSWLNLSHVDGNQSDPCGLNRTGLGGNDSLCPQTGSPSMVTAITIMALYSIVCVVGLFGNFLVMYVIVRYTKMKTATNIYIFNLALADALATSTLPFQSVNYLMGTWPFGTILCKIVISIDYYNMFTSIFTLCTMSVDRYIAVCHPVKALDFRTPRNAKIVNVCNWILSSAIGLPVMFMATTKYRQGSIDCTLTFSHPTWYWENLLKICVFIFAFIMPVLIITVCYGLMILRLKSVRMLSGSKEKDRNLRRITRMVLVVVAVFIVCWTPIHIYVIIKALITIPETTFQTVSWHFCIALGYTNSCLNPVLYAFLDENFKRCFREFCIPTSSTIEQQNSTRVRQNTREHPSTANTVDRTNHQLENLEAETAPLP
Chain of DOP receptor (Mus musculus, UniProt P32300) (P32300 whole entry): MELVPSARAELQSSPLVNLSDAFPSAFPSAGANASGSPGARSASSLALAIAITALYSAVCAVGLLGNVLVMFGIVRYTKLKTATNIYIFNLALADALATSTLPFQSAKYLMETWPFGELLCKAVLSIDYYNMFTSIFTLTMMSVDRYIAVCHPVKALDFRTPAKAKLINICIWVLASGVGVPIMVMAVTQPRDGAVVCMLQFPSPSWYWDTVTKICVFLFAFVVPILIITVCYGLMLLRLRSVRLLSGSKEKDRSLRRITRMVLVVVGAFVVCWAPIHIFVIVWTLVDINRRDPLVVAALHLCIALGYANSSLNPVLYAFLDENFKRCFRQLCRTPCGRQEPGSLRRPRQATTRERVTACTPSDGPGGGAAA
Chain of MOP receptor (Cavia porcellus, UniProt A0ACM8Q262) (A0ACM8Q262 1-400): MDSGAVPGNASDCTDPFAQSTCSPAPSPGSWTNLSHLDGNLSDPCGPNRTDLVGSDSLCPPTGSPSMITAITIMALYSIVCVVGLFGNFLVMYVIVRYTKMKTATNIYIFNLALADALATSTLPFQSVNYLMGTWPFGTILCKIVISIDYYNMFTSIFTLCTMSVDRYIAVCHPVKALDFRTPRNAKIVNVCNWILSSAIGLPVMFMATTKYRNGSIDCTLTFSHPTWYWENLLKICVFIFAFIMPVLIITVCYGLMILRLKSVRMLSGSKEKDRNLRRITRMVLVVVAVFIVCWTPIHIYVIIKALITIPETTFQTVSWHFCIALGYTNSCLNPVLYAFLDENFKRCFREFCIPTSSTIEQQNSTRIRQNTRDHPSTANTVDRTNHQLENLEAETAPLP

Molecule	Ki (hNK1 receptors [1])	Kb (hNK1 receptors [2])	Ki (MOP receptor [3])	IC50 (DOP receptor [4])	Ki (DOP receptor [5])	IC50 (MOP receptor [6])	further results
Cc1cc(O)cc(C)c1C[C@H](N)C(=O)N[C@H](CCCNC(=N)N)C(=O)N[C@H]1Cc2ccccc2CN(CCC(=O)N(Cc2cc(C(F)(F)F)cc(C(F)(F)F)c2)C2CC2)C1=O [Compound 6, H-Dmt-D-Arg-Aba-β-Ala-NcPr-3′,5′-(CF3)2-Bn]	735 nM	4370 nM	47 nM	16 nM	190 nM	18 nM	
Cc1cc(O)cc(C)c1C[C@H](N)C(=O)N[C@H](CCCNC(=N)N)C(=O)N[C@H]1Cc2ccccc2CN(CCC(=O)N(Cc2ccccc2)C2CC2)C1=O [Compound 7, H-Dmt-D-Arg-Aba-β-Ala-NcPr-Bn]	520 nM	6310 nM	2.7 nM	6.6 nM	66 nM	19 nM	
Cc1cc(O)cc(C)c1C[C@H](N)C(=O)N[C@H](CCCNC(=N)N)C(=O)N[C@H]1Cc2ccccc2CN(CC(=O)N(Cc2ccccc2)C2CC2)C1=O [Compound 8, H-Dmt-D-Arg-Aba-Gly-NcPr-Bn]	95 nM	3160 nM	0.3 nM	11.2 nM	68 nM	10 nM	
Cc1cc(O)cc(C)c1C[C@H](N)C(=O)N[C@H](CCCNC(=N)N)C(=O)N[C@H]1Cc2ccccc2CN(CCC(=O)N2Cc3ccccc3C2)C1=O [Compound 9, H-Dmt-D-Arg-Aba-β-Ala-isoindoline]	> 10000 nM		0.2 nM	2.1 nM	16 nM	5 nM	
Cc1cc(O)cc(C)c1C[C@H](N)C(=O)N[C@H](CCCNC(=N)N)C(=O)N[C@H]1Cc2ccccc2CN(CC(=O)N2Cc3ccccc3C2)C1=O [Compound 10, H-Dmt-D-Arg-Aba-Gly-isoindoline]	3500 nM	692000 nM	0.06 nM	8 nM	81 nM	7.3 nM	
COc1ccccc1CN(C)C(=O)CN1Cc2ccccc2C[C@H](NC(=O)[C@@H](CCCNC(=N)N)NC(=O)[C@@H](N)Cc2c(C)cc(O)cc2C)C1=O [Compound 11, H-Dmt-D-Arg-Aba-Gly-NMe-2′-OMe-Bn]	501 nM	14500 nM	0.9 nM	2.4 nM	26 nM	5 nM	
Cc1cc(O)cc(C)c1C[C@H](N)C(=O)N[C@H](CCCNC(=N)N)C(=O)N[C@H]1Cc2ccccc2CN(CCC(=O)N(C)Cc2ccc3ccccc3c2)C1=O [Compound 12, H-Dmt-D-Arg-Aba-β-Ala-NMe-2′-methylenenaphthyl]	612 nM	97.7 nM	0.4 nM	4 nM	44 nM	9 nM	duration of effect, von Frey test (CCI-exposed mice [7]): not observable 180 min after administration; relative analgesic efficacy among hybrids in neuropathic pain model (CCI-exposed mice [8]): weaker in both tests; duration of analgesic effect, tail-flick (naive mice): up to 180 min after administration; analgesic effect, tail-flick (naive mice; doses raised up to ca. 10 nmol): 60–70 % MPE
Cc1cc(O)cc(C)c1C[C@H](N)C(=O)N[C@H](CCCNC(=N)N)C(=O)N[C@H]1Cc2ccccc2CN(CC(=O)N(C)Cc2ccc3ccccc3c2)C1=O [Compound 13, H-Dmt-D-Arg-Aba-Gly-NMe-2′-methylenenaphthyl]	709 nM	3630 nM	2.8 nM	10 nM	228 nM	3 nM	influence on response, cold plate test (CCI-exposed mice [9]; 0.1 nmol): did not significantly influence the response; effect at 180 min, cold plate test (CCI-exposed mice [9]; highest dose 10 nmol): provided an effect at 180 min after administration; response threshold, von Frey test (CCI-exposed mice [7]; lowest tested dose 0.1 nmol): ca. 70 % MPE; duration of effect, von Frey test (CCI-exposed mice [7]): not observable 180 min after administration; relative analgesic efficacy among hybrids in neuropathic pain model (CCI-exposed mice [8]): most efficient analgesic in both tests; duration of analgesic effect, tail-flick (naive mice): up to 180 min after administration; analgesic effect, tail-flick (naive mice; doses raised up to ca. 10 nmol): 60–70 % MPE; effect in attenuating acute pain (naive mice; measured at three time points after administration): ~ 60 % MPE
H-Dmt-D-Arg-Aba-Gly-NH2 [Compound 1]							analgesic effect, von Frey test (CCI-exposed mice [7]; at 30 min): ca. 40 % MPE; analgesic effect, von Frey test (CCI-exposed mice [7]; maximum over doses): ≤ 40 % MPE; lowest dose raising latency of response to thermal stimuli, tail-flick (naive mice): 0.0013 nmol; analgesic effect in acute pain model (naive mice): ~100 % MPE; analgesic effect in acute pain model (naive mice; at 180 min after administration): > 80 % MPE; analgesic effect, tail-flick (naive mice; highest dose tested 1.3 nmol, lasting up to 180 min): ~100 % MPE; lowest efficacious dose in acute pain model (naive mice; p < 0.05 vs vehicle): 0.001 nmol/5 μL/animal
H-Dmt-D-Arg-Aba-Gly-NMe-3′,5′-(CF3)2-Bn [Compound 3, reference compound]							response latency / alleviation of hypersensitivity in neuropathic pain model (CCI-exposed mice [8]; test not specified or both tests): ca. 60 % MPE; tail-flick effect compared with parent compound (naive mice): weaker than its parent compound
H-Dmt-D-Arg-Aba-β-Ala-NH2 [Compound 2]							analgesic effect, cold plate test (CCI-exposed mice [9]; maximum over doses): no more than 20 % MPE; influence on response threshold, von Frey test (CCI-exposed mice [7]): no influence on the response threshold; also recorded: not efficacious at all; analgesic effect, tail-flick (naive mice; highest dose tested 1 nmol): ≤ 80 % MPE
